MC4R barr agon – MC4R agonists recruiting beta-arrestin, primary screen, cell-based, luminescence, agonist arm of biased-ligand search; Melanocortin receptor 4 (Homo sapiens), P32245; 0.98% of 360,000 active; U2OS MC4R beta-arrestin complementation; percent of melanotan II response, DMSO zero; activation, % at 8.9 µM;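 active = activation above a per-plate cutoff, the mean activation of sample wells on that plate plus 3 SD, cut at about 8% in these data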
Target sequence (P32245 whole entry, looked up): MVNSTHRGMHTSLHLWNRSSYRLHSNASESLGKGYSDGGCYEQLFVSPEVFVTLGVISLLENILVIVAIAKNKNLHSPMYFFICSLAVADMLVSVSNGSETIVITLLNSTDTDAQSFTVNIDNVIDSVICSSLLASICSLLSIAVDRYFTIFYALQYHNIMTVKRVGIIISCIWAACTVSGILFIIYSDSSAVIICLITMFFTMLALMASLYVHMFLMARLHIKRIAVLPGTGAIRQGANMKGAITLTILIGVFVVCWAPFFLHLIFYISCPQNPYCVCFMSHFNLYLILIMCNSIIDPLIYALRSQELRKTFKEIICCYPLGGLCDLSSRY
MsrA inh – bovine MsrA enzyme inhibitors, primary screen, biochemical, absorbance, HTS. Methionine sulfoxide reductase A (Bos taurus). purified bovine MsrA, absorbance read-out. inhibition, % at 15.5 µM. 0.75% of 360,000 active; in the data active = inhibition above about 4.5%;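 also: 0% = vehicle wells with enzyme and 100% = reference inhibitor wells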
MC4R antag cAMP – MC4R antagonists of cAMP signaling, primary screen, cell-based, TR-FRET, antagonist arm of biased-ligand search | inhibition, % at 6.5 µM | Melanocortin receptor 4 (Homo sapiens), P32245 | MC4R-expressing cells, MTII-stimulated cAMP, LANCE TR-FRET | 0.48% of 360,000 active;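 active = inhibition above its plate's cutoff, the mean of tested wells on that plate plus 3 SD, cut at about 29% in these data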;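 also: 0% = Melanotan II alone and 100% = Melanotan II plus saturating MCL0020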
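Assay system: U2OS-MC4R stable cell line; Also added: Melanotan II; Technique: Eu-cAMP/anti-cAMP TR-FRET, emission 671 nm; Times: 30-min compound, 1-h challenge, 1-h detection, room temperature.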
bovine MsrA act – bovine MsrA enzyme activators, primary screen, biochemical, absorbance, HTS; activation, % at 10.6 µM; 0.3% of 360,000 active; purified bovine MsrA, absorbance read-out; Methionine sulfoxide reductase A (Bos taurus); in the data active = activation above about 7.5%;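 also: 0% = vehicle and 100% = reference activator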
Active calls of the source: *; x = no result given. An excerpt weighted towards active compounds, which were near 2.3% of everything screened.

SMILES | MC4R barr agon | MsrA inh | MC4R antag cAMP | bovine MsrA act
COc1ccc(C(=O)c2c(C(F)(F)F)oc3c2C(=O)c2ccccc2C3=O)cc1OC | 0 | 47* | -6 | 1
Cc1cccc(C)c1NC(=O)c1cccc(COc2cc(Cl)ccc2Cl)c1 | 12* | 1 | -4 | -8
CN(CC(=O)Nc1cccc(F)c1)C(=O)c1cccnc1Sc1ccc(Cl)cc1 | -2 | 0 | 7 | -1
COc1cc2c3nnc(-c4ccc(F)cc4)c-3cn(Cc3ccccc3F)c2cc1OC | 12* | 1 | 2 | -9
C/C(CC(=O)Nc1ccccn1)=N\NC(=O)c1cccc(C)c1 | 1 | 0 | 34* | 0
CC(=O)Nc1ccc(NC(=O)C2CCCN(c3ncccn3)C2)cc1 (stereo not drawn) | 0 | 1 | -2 | -3
O=C(Nc1ccc2c(c1)CCC2)c1cnn2c1NC(c1ccco1)CC2C(F)(F)F (stereo not drawn) | 17* | 0 | 12 | -9
COc1ccc(CCNC(=O)CCNS(=O)(=O)c2cccc3nonc23)cc1OC | -1 | 0 | 15 | -1
Cc1c(N2C(=O)/C(=C/c3ccccc3)SC2=S)c(=O)n(-c2ccccc2)n1C | 0 | 4.5* | -7 | -11
CN(C)c1ccc(/C=N/NC(=O)c2ccc(CN3CCOCC3)cc2)cc1Br | 3 | 2 | -12 | -14
O=C(O)c1ccc(N2C(=O)CC(SC(=NCc3ccc4c(c3)OCO4)Nc3ccccc3)C2=O)cc1 (stereo not drawn) | 0 | -1 | -12 | -3
COc1ccc(NC(=O)CN(C)C(=O)C2CC(=O)N(c3ccc4c(c3)OCCO4)C2)cc1 (stereo not drawn) | 1 | -1 | 5 | -7
COc1ccc(Nc2nc(C)cc(C)c2C#N)c(OC)c1 | 5 | 0 | 15 | -2
COc1cc(NC(=O)COc2c(C)cc(C)cc2[N+](=O)[O-])c(OC)cc1Cl | 8.4* | -1 | 7 | -11
O=C1O/C(=C/c2ccccc2)N=C1c1ccccc1 | 0 | -1 | -3 | -6
CN(C)c1ccc(/C=C(\NC(=O)c2ccccc2)C(=O)NCc2ccncc2)cc1 | 0 | 4.7* | -3 | -4
Cc1ccc(C(=O)OC(C(=O)Nc2ccc(Cl)cc2C(F)(F)F)c2ccccc2)cc1 (stereo not drawn) | 9.5* | 1 | 6 | -2
CCN(CC)c1ccc(/C=N/Nc2nc(C)cc(C)n2)cc1 | -1 | 3 | -9 | -5
O=C(Nc1cccc([N+](=O)[O-])c1)c1ccc(CSc2ccccc2)cc1 | 15* | 0 | 4 | -2
CCOc1ccc(N(C)C(=O)CCc2nnc3ccc(N4CCCC4)nn23)cc1 | 1 | 0 | -5 | -10
O=C(OC(C(=O)Nc1ccc(Cl)cc1C(F)(F)F)c1ccccc1)c1c(Cl)cccc1Cl (stereo not drawn) | 1 | 1 | 4 | -5
COc1ccc(C(=O)N2CCCCC2c2cc(C(=O)NCc3ccc(F)cc3)no2)cc1 (stereo not drawn) | 0 | 0 | -3 | -10
CS(=O)(=O)c1ccc(C(=O)OC2CCOC2=O)cc1[N+](=O)[O-] (stereo not drawn) | -3 | 2 | 32* | -3
C[C@@H](CN1CCC[C@H]1CN1C(N)=NC[C@@H]1Cc1ccccc1)N1C[C@@H](Cc2ccccc2)N(CCc2ccc(Cl)c(Cl)c2)C1=N | 2 | x | 33* | -3
COc1ccc(C(=O)NC(C)c2ccccc2)cc1Br (stereo not drawn) | 1 | -1 | -1 | -4
SMILES | MC4R barr agon | MsrA inh | MC4R antag cAMP | bovine MsrA act
CN(C)c1ccc(S(=O)(=O)c2ccc(Cl)cc2)cc1 | 8.3* | 2 | -5 | -14
CC(Oc1ccc(Cl)cc1)C(=O)NCCN1C(=O)S/C(=C\c2cccnc2)C1=O (stereo not drawn) | 1 | 2 | 18 | 0
Cc1ccc(Sc2c(C)nn(C(=O)c3cccc(S(=O)(=O)N4CCOCC4)c3)c2C)cc1 | 9.2* | 0 | 0 | -2
COc1ccc(/C=C/C(=O)NCCCNC(=O)/C=C/c2ccc(OC)c(OC)c2)cc1OC | -1 | 2 | -6 | -2
Cc1ccc(S(=O)(=O)N2CCCCC2)cc1NC(=O)C1CCCO1 (stereo not drawn) | -1 | -1 | -4 | -3
O=C(CCl)N(c1ccccc1)C1CCCCC1 | 9.1* | 1 | 3 | -7
O=C(NN=C(Cc1ccccc1)Cc1ccccc1)c1ccncc1 | 1 | 1 | 6 | -1
C=CCNCC(=O)N1N=C(c2ccc3ccccc3c2)CC1c1ccc(OC)cc1 (stereo not drawn) | 8.9* | 0 | -4 | -1
CCOC(=O)c1cc(-c2csc(-c3ccc(C(C)(C)C)cc3)n2)on1 | 0 | -1 | 14 | -4

Compound activity: PubChem, The Scripps Research Institute Molecular Screening Center
